ChEMBL document CHEMBL1157888, “New 5-HT(1A) receptor ligands containing a N'-cyanoisonicotinamidine nucleus: synthesis and in vitro pharmacological evaluation” (Bioorg Med Chem Lett, 2010)

Legend:
[1] = target: T1, 5-hydroxytryptamine receptor 2C (Rattus norvegicus, UniProt P08909); test: Displacement of [3H]mesulergine from 5-HT2C receptor in Sprague-Dawley rat brain cortex after 15 mins
T1 sequence (P08909 whole entry): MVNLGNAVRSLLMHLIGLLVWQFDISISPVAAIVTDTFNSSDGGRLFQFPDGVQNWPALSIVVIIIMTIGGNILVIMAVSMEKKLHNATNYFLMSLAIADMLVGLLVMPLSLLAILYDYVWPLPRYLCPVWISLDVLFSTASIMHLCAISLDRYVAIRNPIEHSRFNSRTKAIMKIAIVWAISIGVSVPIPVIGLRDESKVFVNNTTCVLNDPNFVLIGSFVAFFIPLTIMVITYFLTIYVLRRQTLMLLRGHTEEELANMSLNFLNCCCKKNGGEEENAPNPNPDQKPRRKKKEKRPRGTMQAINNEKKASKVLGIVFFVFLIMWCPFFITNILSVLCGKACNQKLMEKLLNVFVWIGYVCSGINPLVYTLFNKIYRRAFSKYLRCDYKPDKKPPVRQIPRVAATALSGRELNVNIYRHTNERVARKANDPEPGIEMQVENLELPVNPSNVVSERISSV
Outline: (§1)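 Radioligand competition binding. Compounds were dissolved in ethanol or in 5% DMSO, and blank runs checked 5% DMSO for interference with binding. Six test-compound concentrations, each in triplicate, gave IC50 values by curve fitting. Ki was calculated by Cheng–Prusoff, Ki = IC50/(1 + S/KD), where S is the hot-ligand concentration and KD came from Scatchard analysis for each labeled ligand.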

[2] = target: 5-hydroxytryptamine receptor 2A (Rattus norvegicus, UniProt P14842); test: Displacement of [3H]ketanserin hydrochloride from 5-HT2A receptor in Sprague-Dawley rat brain cortex after 15 mins; outline: as §1
Chain of 5-hydroxytryptamine receptor 2A (P14842 whole entry): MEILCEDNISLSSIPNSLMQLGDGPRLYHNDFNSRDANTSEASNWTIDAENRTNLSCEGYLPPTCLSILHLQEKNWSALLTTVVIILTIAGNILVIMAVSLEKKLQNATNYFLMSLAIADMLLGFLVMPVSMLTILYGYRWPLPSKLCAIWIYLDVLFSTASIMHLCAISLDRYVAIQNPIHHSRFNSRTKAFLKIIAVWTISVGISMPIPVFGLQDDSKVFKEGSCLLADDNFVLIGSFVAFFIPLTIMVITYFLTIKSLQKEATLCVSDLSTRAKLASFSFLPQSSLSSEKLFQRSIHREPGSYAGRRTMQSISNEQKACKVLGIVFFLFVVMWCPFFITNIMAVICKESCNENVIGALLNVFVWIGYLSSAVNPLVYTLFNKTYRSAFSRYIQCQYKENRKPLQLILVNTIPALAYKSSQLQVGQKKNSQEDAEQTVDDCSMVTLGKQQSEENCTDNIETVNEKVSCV

[3] = target: T2, 5-hydroxytryptamine receptor 1A (Rattus norvegicus, UniProt P19327); test: Displacement of [3H]-8-OH-DPAT from 5-HT1A receptor in Sprague-Dawley rat brain cortex after 30 mins liquid scintillation spectrometer; format: tissue-based, Cerebral cortex; outline: as §1
T2 sequence (P19327 whole entry): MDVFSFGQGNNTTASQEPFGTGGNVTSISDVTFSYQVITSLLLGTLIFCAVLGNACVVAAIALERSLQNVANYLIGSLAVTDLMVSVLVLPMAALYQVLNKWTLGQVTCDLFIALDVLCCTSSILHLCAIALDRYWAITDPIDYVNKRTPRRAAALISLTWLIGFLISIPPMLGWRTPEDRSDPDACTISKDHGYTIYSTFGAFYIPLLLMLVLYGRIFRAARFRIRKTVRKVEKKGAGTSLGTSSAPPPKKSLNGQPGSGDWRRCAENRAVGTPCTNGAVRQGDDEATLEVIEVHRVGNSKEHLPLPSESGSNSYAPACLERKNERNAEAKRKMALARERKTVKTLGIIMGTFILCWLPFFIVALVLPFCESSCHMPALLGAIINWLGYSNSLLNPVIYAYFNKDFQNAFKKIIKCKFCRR

[4] = target: T3, Adrenergic receptor alpha-1 (Rattus norvegicus, UniProt P15823+P23944+P43140); test: Displacement of [3H]prazosin from alpha1 adrenergic receptor in rat striatum after 30 mins by liquid scintillation counting; conditions: in the assay text read “rat brain cortex” for “rat striatum”; outline: as §1
T3 sequence (P15823 whole entry): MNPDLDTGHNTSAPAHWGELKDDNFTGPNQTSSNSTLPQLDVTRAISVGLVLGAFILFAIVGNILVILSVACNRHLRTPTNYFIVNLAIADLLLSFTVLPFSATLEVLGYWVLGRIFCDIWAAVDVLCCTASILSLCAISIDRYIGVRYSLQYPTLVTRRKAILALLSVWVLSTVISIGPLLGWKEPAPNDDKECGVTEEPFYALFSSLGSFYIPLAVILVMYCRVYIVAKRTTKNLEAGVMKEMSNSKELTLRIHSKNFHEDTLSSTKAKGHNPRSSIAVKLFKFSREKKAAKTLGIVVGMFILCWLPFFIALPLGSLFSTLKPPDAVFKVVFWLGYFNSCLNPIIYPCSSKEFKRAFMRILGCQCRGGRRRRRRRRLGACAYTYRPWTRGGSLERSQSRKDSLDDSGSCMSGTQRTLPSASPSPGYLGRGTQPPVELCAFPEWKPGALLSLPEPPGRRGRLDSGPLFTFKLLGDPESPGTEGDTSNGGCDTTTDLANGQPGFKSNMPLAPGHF
T3 sequence (P23944 whole entry): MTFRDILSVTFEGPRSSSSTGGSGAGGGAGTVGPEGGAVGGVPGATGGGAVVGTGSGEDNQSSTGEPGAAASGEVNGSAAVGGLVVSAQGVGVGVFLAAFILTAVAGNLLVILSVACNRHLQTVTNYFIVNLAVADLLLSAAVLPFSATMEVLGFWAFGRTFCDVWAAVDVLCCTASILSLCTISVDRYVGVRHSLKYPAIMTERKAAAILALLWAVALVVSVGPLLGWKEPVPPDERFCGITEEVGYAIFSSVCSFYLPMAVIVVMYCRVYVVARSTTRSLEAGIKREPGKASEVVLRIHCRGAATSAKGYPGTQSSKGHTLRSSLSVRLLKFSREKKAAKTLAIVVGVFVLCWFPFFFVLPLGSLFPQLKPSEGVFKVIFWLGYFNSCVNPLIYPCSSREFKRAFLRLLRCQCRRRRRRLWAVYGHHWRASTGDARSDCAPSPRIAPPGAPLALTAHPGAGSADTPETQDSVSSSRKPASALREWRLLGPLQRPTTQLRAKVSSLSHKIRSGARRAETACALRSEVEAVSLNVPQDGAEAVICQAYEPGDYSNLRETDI
T3 sequence (P43140 whole entry): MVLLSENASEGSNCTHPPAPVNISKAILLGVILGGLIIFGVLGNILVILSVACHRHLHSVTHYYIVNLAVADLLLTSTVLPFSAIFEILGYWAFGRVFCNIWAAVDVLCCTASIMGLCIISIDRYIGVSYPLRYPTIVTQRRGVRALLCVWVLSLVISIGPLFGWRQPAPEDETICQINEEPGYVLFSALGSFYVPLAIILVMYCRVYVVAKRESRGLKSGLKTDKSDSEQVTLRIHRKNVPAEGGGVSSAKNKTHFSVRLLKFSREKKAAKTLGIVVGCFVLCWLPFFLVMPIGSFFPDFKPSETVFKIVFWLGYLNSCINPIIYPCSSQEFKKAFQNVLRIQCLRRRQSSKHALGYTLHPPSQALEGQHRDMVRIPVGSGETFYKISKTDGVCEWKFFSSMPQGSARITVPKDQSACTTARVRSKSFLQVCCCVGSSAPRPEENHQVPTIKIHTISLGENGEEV

D(1A) dopamine receptor = D(1A) dopamine receptor (Rattus norvegicus, UniProt P18901); test: Displacement of [3H]SCH-23390 from dopamine D1 receptor in rat striatum after 15 mins by liquid scintillation counting; outline: as §1
Chain of D(1A) dopamine receptor (P18901 whole entry): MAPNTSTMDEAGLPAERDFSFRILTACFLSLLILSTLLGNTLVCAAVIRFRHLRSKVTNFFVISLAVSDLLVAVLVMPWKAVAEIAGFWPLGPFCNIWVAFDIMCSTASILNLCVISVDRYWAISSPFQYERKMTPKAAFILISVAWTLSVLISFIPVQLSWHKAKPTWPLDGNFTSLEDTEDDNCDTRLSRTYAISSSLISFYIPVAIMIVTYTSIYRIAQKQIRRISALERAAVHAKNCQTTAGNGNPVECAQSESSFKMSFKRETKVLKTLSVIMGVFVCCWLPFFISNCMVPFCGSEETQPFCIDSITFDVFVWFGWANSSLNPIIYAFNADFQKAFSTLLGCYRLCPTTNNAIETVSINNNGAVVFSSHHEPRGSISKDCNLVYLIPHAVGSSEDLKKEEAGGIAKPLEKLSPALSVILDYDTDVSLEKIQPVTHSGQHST

D(2) dopamine receptor = D(2) dopamine receptor (Rattus norvegicus, UniProt P61169); test: Displacement of [3H]spiperone from dopamine D2 receptor in rat striatum after 15 mins by liquid scintillation counting; outline: as §1
Chain of D(2) dopamine receptor (P61169 whole entry): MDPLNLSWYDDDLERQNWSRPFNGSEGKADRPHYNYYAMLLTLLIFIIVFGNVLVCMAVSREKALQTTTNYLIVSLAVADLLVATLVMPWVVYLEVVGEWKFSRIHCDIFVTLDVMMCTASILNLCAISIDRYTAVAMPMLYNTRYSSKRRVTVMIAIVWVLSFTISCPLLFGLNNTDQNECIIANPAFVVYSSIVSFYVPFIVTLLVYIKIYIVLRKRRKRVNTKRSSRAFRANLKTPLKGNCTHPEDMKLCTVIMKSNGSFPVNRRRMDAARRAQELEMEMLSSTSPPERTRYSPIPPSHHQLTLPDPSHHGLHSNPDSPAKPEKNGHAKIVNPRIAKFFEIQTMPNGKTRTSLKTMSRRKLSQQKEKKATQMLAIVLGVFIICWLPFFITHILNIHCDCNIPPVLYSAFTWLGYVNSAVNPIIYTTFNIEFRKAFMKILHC

[5] = target: T4, Adrenergic receptor alpha-2 (Rattus norvegicus, UniProt P22086+P19328+P22909); test: Displacement of [3H]yohimbine from alpha 2 adrenergic receptor in rat brain cortex after 30 mins by liquid scintillation counting; format: tissue-based; outline: as §1
T4 sequence (P22086 whole entry): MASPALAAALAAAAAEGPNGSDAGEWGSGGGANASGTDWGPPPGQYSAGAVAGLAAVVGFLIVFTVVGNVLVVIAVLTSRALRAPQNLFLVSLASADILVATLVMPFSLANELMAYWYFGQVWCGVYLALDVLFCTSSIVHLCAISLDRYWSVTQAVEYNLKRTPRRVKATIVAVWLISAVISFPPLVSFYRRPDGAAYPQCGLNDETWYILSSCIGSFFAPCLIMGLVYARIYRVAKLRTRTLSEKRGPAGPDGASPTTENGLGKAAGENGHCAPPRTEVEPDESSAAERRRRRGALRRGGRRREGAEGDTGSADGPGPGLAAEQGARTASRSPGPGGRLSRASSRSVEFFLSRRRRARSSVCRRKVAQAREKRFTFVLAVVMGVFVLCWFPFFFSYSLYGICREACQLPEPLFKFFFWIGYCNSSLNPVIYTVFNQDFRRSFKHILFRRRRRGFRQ
T4 sequence (P19328 whole entry): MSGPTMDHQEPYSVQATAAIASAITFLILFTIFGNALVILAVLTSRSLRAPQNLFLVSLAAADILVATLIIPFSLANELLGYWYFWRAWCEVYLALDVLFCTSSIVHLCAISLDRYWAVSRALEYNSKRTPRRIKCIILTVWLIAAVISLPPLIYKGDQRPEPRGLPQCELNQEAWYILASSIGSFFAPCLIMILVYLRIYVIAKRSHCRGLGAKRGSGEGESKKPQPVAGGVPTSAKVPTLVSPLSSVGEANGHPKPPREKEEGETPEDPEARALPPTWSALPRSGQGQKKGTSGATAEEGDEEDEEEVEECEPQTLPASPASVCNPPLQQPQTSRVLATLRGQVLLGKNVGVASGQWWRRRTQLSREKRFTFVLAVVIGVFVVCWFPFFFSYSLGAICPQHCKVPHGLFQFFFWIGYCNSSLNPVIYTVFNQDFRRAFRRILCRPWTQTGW
T4 sequence (P22909 whole entry): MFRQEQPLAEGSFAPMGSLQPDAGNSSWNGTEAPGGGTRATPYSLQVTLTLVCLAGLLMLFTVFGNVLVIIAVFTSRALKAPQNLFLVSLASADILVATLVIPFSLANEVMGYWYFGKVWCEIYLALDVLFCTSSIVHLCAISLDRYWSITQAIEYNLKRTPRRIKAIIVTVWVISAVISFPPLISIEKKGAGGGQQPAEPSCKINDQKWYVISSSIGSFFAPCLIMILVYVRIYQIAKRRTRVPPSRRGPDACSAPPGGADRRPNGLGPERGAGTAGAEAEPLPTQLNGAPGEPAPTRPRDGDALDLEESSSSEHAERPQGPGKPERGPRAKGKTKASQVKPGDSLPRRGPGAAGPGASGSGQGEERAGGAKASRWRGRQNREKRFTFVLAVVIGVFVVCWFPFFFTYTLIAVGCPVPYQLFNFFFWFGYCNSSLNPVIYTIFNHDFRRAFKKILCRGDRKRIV

SMILES | Ki [1] | Ki ([2]; read-out: Ki) [µM] | Ki ([3]; read-out: Ki) [nM] | Ki [4] [µM] | Ki (D(1A) dopamine receptor) [µM] | Ki [2] | Ki (D(2) dopamine receptor) [µM] | Ki [5] [µM] | Ki ([1]; read-out: Ki) [µM] | Ki [3]
COc1ccc(N2CCN(CCCN/C(=N\C#N)c3ccncc3)CC2)cc1 | Not Active | > 10 | > 10000 | – | – | – | – | – | – | –
N#C/N=C(\NCCCN1CCN(c2ccccc2Cl)CC1)c1ccncc1 | Not Active | > 10 | 166 | – | – | – | – | – | – | –
N#C/N=C(\NCCCN1CCN(c2ccccn2)CC1)c1ccncc1 | Not Active | – | 0.038 | > 10 | > 10 | Not Active | > 10 | > 10 | – | –
COc1ccccc1N1CCN(CCCN/C(=N\C#N)c2ccncc2)CC1 | Not Active | > 10 | 1.47 | > 10 | > 10 | – | > 10 | 2.57 | – | –
N#C/N=C(\NCCCN1CCN(c2cccc(C(F)(F)F)c2)CC1)c1ccncc1 | Not Active | 0.0321 | 141 | – | – | – | – | – | – | –
CCOCCN1CCN(CCCN/C(=N\C#N)c2ccncc2)CC1 | Not Active | – | > 10000 | – | – | Not Active | – | – | – | –
N#C/N=C(\NCCCN1CCN(Cc2ccc3c(c2)OCO3)CC1)c1ccncc1 | Not Active | > 10 | > 10000 | – | – | – | – | – | – | –
N#C/N=C(\NCCCN1CCN(C(=O)c2ccco2)CC1)c1ccncc1 | Not Active | > 10 | > 10000 | – | – | – | – | – | – | –
Cc1cccc(N2CCN(CCCN/C(=N\C#N)c3ccncc3)CC2)c1C | Not Active | > 10 | 101 | – | – | – | – | – | – | –
CCOc1ccccc1N1CCN(CCCN/C(=N\C#N)c2ccncc2)CC1 | – | 1.9 | 21.3 | 0.19 | > 10 | – | > 10 | 0.516 | 0.0115 | –
C=CCN1CCN(CCCN/C(=N\C#N)c2ccncc2)CC1 | Not Active | – | – | – | – | Not Active | – | – | – | Not Active
N#C/N=C(\NCCCN1CCN(c2ncccn2)CC1)c1ccncc1 | Not Active | – | 172 | – | – | Not Active | – | – | – | –
N#C/N=C(\NCCCN1CCN(c2cccc(Cl)c2)CC1)c1ccncc1 | Not Active | > 10 | 6.17 | 0.912 | 1.63 | – | > 10 | > 10 | – | –
N#C/N=C(\NCCCN1CCN(c2ccccc2C#N)CC1)c1ccncc1 | Not Active | > 10 | – | – | – | – | – | – | – | Not Active
COCCN1CCN(CCCN/C(=N\C#N)c2ccncc2)CC1 | Not Active | > 10 | – | – | – | – | – | – | – | Not Active
